SENP1 FRET inh = inhibitors of human SENP1 SUMO protease catalytic domain. Q9P0U3. recombinant SENP1 catalytic domain, CyPet-SUMO1-YPet FRET cleavage. inhibition, % at 10 µM. 360,000 tested, 0.21% active. AID 624204;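 active means inhibition at least 30% at 10 µM, raw YFP signal under a set limit, fluorescence ratio 0.5 to 1.5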;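 further: 0% = enzyme with DMSO and 100% = no enzyme wells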
Target sequence (Q9P0U3 419-644 limits assumed): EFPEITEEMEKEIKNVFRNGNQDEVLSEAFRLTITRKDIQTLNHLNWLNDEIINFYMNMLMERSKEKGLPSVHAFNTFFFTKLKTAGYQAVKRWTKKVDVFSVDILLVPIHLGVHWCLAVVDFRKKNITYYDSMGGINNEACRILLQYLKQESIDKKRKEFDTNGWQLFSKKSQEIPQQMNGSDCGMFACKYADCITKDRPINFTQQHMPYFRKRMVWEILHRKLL
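Assay system – human recombinant His6-tagged SENP1 catalytic domain enzyme · Input – SENP1 enzyme, 20 pM final · Buffer or medium – Tris pH 8 buffer plus EDTA, NaCl, BME, BSA, NP40, catalase · Schedule – 50 min reaction at room temperature · Technique – FRET read of cyan and yellow fluorescence · Control set – no-enzyme wells low, DMSO-plus-enzyme wells high control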
SENP6 inh = SENP6 protease inhibition; Q9GZR1; Recombinant SENP6 catalytic domain, aminoluciferin luminescence; inhibition, % at 10 µM; 330,000 tested, 1.8% active;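 active means inhibition above about 50% at the single tested dose, limit read from the data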;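 further: plate controls were DMSO wells with enzyme for no effect and DMSO wells lacking enzyme for full effect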
Target sequence (Q9GZR1 628-1112 limits assumed): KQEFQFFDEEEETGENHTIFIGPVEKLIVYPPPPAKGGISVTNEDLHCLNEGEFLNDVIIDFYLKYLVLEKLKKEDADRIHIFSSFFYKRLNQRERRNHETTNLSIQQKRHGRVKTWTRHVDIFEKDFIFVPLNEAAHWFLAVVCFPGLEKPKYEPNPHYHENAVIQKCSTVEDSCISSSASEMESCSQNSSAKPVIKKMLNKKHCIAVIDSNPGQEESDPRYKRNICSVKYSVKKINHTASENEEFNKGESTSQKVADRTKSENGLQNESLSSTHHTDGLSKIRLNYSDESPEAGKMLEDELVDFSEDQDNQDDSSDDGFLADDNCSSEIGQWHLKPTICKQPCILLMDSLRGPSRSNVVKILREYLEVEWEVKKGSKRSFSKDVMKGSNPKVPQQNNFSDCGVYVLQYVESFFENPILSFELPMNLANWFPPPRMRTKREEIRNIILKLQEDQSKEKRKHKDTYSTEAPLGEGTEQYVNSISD
SENP8 block-1 = inhibitors of human SENP8 protease; recombinant SENP8, Nedd8 substrate fluorescence; inhibition, % at 20 µM; 360,000 tested, 0.64% active; AID 602440; in the data active means inhibition mostly above about 40%, no sharp cut-off; inactive means mostly below about 27%
CendR NRP1 mod = alters CendR peptide binding to human NRP-1. inhibition, % at 25 µM. AID 602438. 360,000 tested, 0.85% active. FAM-RPARPAR peptide binding to NRP-1, fluorescence polarization. O14786;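 active means inhibition or corrected inhibition above about 18%, plus a signal ratio from 0.5 to 1.5, limit read from the data, passing the limit was not always enough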
SENP8 block-2 = SENP8 protease inhibition; 330,000 tested, 1.2% active; purified SENP8, Z-RLRGG-aminoluciferin cleavage, luminescence; Q96LD8; inhibition, % at 10 µM; AID 2540; in the data active means inhibition above about 50%
SENP7 block = blocks the human protease SENP7. recombinant SENP7, Z-RLRGG-aminoluciferin luminescence, 40 min. inhibition, % at 5 µM. 330,000 tested, 1.5% active. AID 434973;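 active means inhibition above about 50% at the single test dose, limit read from the data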;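 further: plate controls were DMSO with enzyme for no effect and no enzyme buffer wells for full effect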
SENP8 conf = human SENP8 inhibition, confirmed. shares compounds with SENP7 block. Recombinant SENP8, Z-RLRGG-aminoluciferin luminescence, 60 min. inhibition, % at 12.5 µM. 6,200 tested, 40% active. AID 488912;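 active means mean inhibition across replicates above about 50%, limit read from the data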
SENP6 confirm = human SENP6 inhibition, confirmed. shares compounds with SENP7 block. recombinant SENP6, Z-RLRGG-aminoluciferin luminescence. inhibition, % at 12.5 µM. 6,200 tested, 58% active
SENP7 confirm = human SENP7 inhibition, confirmed; shares compounds with SENP7 block; 6,200 tested, 69% active; recombinant SENP7, Z-RLRGG-aminoluciferin luminescence, 40 min; inhibition, % at 12.5 µM
Casp3 SENP sel = selectivity test for SENP inhibitors: human caspase-3 inhibition. inhibition, % at 12.5 µM. 6,200 tested, 60% active. purified caspase-3, Z-DEVD-aminoluciferin luminescence, 60 min. AID 488918. shares compounds with SENP7 block;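 active means mean inhibition above about 50%, limit read from the data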;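 further: plate controls were enzyme with DMSO for no effect and wells without caspase-3 for full effect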
SENP luc ctr = interferes with luciferase luminescence in SENP counter-screen; inhibition, % at 12.5 µM; Pre-incubated SENP8/Z-RLRGG-aminoluciferin, luciferase luminescence interference; shares compounds with SENP7 block; AID 488919; 6,200 tested, 39% active;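 active means mean inhibition above about 50% when retested at one dose, limit read from the data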;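 further: plate controls were DMSO wells with completed reaction for no effect and substrate without enzyme for full effect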
* hit, by the source's call. Shown are actives, neighbours in structure and some others; about 3.3% of the full set was active somewhere.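 How the source made its calls, unless noted: active means mean inhibition above about 50% in the one-dose retest (limit read from the data); inactive means the rest.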

For O=c1cc(/C=C/c2ccccc2)oc2ccccc12 the results were SENP1 FRET inh 1.2, SENP6 inh 62.3*, SENP8 block-1 -114.3, CendR NRP1 mod -2.2, SENP8 block-2 55.3*, SENP7 block 48.6, SENP8 conf -3.1, SENP6 confirm 77.8*, SENP7 confirm 93.2*, Casp3 SENP sel 64.3* and SENP luc ctr 72.9*.
For CC(=O)c1ccc(NC(=O)COC(=O)c2ccccc2N=Nc2ccc(N(C)C)cc2)cc1 the results were SENP1 FRET inh 3.5, SENP6 inh 1.2, SENP8 block-1 28.2, CendR NRP1 mod -8.7, SENP8 block-2 6.4 and SENP7 block 8.8.
Screening N#C/C(=C\c1cccs1)c1nc2ccccc2[nH]1 returned SENP1 FRET inh -39.2, SENP8 block-1 -50.3 and CendR NRP1 mod -16.2.
`O=C(O)c1ccc(N/N=C/c2ccc(C(F)(F)F)cc2)cc1` gave SENP1 FRET inh -8.1, SENP6 inh 100.6*, SENP8 block-1 -76.2, CendR NRP1 mod -0.6, SENP8 block-2 95.8*, SENP7 block 98.0*, SENP8 conf 98.7*, SENP6 confirm 99.2*, SENP7 confirm 101.8*, Casp3 SENP sel 93.5* and SENP luc ctr 97.9*.
O=C(Nc1ccc(Br)cc1)c1ccc2c(c1)OCO2 was read as SENP1 FRET inh 0.9, SENP6 inh 34.3, SENP8 block-1 -1.2, CendR NRP1 mod -5.8, SENP8 block-2 6.4, SENP7 block 51.7*, SENP8 conf 12.1, SENP6 confirm 18.6, SENP7 confirm 69.8*, Casp3 SENP sel 46.9 and SENP luc ctr 1.5.
COc1ccc(N(CC(=O)NCc2cccnc2)S(=O)(=O)c2ccc(C)c([N+](=O)[O-])c2)cc1 was read as SENP1 FRET inh 1.8, SENP6 inh 2.9, SENP8 block-1 7.7, CendR NRP1 mod 19.1, SENP8 block-2 6.7 and SENP7 block 6.2.
For COc1ccccc1NC(=O)c1ccc2c(c1)OCO2 the results were SENP1 FRET inh 0.2, SENP6 inh 59.8*, SENP8 block-1 3.5, CendR NRP1 mod -6.5, SENP8 block-2 38.4, SENP7 block 50.6*, SENP8 conf 50.8*, SENP6 confirm 48.3, SENP7 confirm 83.5*, Casp3 SENP sel 79.3* and SENP luc ctr 60.5*.
For Cc1cccc(S(=O)(=O)NC(=O)C2(C)CCN2C(=O)Cc2cccs2)c1 (stereo unspecified) the results were SENP1 FRET inh 0.5, SENP8 block-1 5.9 and CendR NRP1 mod -4.0.
`Cc1ccc(Nc2n[nH]c(C)c2[N+](=O)[O-])cc1C` gave SENP1 FRET inh 2.5, SENP6 inh 58.5*, SENP8 block-1 25.7, CendR NRP1 mod 2.4, SENP8 block-2 41.6, SENP7 block 33.0, SENP8 conf 22.6, SENP6 confirm 42.2, SENP7 confirm 83.7*, Casp3 SENP sel 52.6* and SENP luc ctr 3.2.
For Cc1occc1C(=O)Nc1cccc2ccccc12 the results were SENP1 FRET inh -3.5, SENP6 inh 96.3*, SENP8 block-1 -34.2, CendR NRP1 mod -15.1, SENP8 block-2 91.1*, SENP7 block 95.0*, SENP8 conf 10.1, SENP6 confirm 95.5*, SENP7 confirm 101.6*, Casp3 SENP sel 91.4* and SENP luc ctr 93.5*.
CCOC(=O)C1=NOC(COc2ccccc2C=O)C1 (stereo unspecified) was read as SENP1 FRET inh 0.9, SENP6 inh -6.0, SENP8 block-1 -9.2, CendR NRP1 mod -2.5, SENP8 block-2 9.0 and SENP7 block 5.2.
For COc1ccc(NC(=O)c2ccc3c(c2)N(C)CCS3)cc1 the results were SENP1 FRET inh -1.4, SENP6 inh 14.8, SENP8 block-1 -396.2, CendR NRP1 mod 2.7, SENP8 block-2 2.0 and SENP7 block 15.2.
`O=C(C[C@@H]1CC[C@H](NC(=O)Nc2ccc(F)cc2)[C@@H](CO)O1)NCc1cccc(F)c1` gave SENP1 FRET inh 1.8, SENP8 block-1 12.7 and CendR NRP1 mod 10.8.
For CCOC(=O)c1nn(-c2ccccc2)cc1O the results were SENP1 FRET inh 1.2, SENP6 inh -6.7, SENP8 block-1 -37.9, CendR NRP1 mod -3.4, SENP8 block-2 9.8 and SENP7 block 2.0.
`COc1cccc(-c2cnc(C(O)c3c(C)cc(C)cc3C)[nH]2)c1` (stereo unspecified) gave SENP1 FRET inh -0.5, SENP8 block-1 0.8 and CendR NRP1 mod 5.2.
Cc1nc(-c2coc3cc(O)c(C)cc3c2=O)cs1 was read as SENP1 FRET inh -1.4, SENP6 inh 93.4*, SENP8 block-1 -142.8, CendR NRP1 mod -4.1, SENP8 block-2 93.9*, SENP7 block 97.8*, SENP8 conf 84.5*, SENP6 confirm 98.0*, SENP7 confirm 101.5*, Casp3 SENP sel 95.5* and SENP luc ctr 46.7.
`O=C(Cc1ccsc1)OCC(=O)c1ccccc1` gave SENP1 FRET inh -1.4, SENP6 inh 32.7, SENP8 block-1 5.1, CendR NRP1 mod -12.7, SENP8 block-2 3.6 and SENP7 block 27.7.
Cc1c(Cc2ccccc2)c(=O)n2c([nH]c3ccccc32)c1C#N was read as SENP1 FRET inh -3.4, SENP6 inh 52.3*, SENP8 block-1 -432.0, CendR NRP1 mod 8.7, SENP8 block-2 13.1, SENP7 block 11.1, SENP8 conf -1.6, SENP6 confirm 14.5, SENP7 confirm 7.4, Casp3 SENP sel 4.3 and SENP luc ctr -1.0.
Cc1cc(C)cc(N(C(=O)CNC(=O)c2ccco2)C(C(=O)NC2CCCCC2)c2cccnc2)c1 (stereo unspecified) was read as SENP1 FRET inh 0.2, SENP6 inh -24.6, SENP8 block-1 5.6, CendR NRP1 mod 5.9, SENP8 block-2 -6.2 and SENP7 block 4.7.
Screening Clc1cccc(-c2nc(-c3ccccn3)no2)c1 returned SENP1 FRET inh 1.4, SENP6 inh 96.0*, SENP8 block-1 15.0, CendR NRP1 mod 2.6, SENP8 block-2 92.4*, SENP7 block 97.9*, SENP8 conf 97.0*, SENP6 confirm 98.0*, SENP7 confirm 101.8*, Casp3 SENP sel 97.2* and SENP luc ctr 96.6*.
For O=C(COC(=O)c1cccs1)c1ccc2ccccc2c1 the results were SENP1 FRET inh -0.2, SENP6 inh 41.2, SENP8 block-1 0.0, CendR NRP1 mod -3.9, SENP8 block-2 62.7*, SENP7 block 78.1*, SENP8 conf -19.3, SENP6 confirm 64.0*, SENP7 confirm 89.3*, Casp3 SENP sel 43.8 and SENP luc ctr 54.3*.
